The source of these data is ChEMBL document CHEMBL1123437, “Isozyme-specific enzyme inhibitors. 12. C- and N-methylmethionines as substrates and inhibitors of methionine adenosyltransferases of normal and hepatoma rat tissues” (J Med Chem, 1986).

Data set [1] addresses T1, S-adenosylmethionine synthetase (MAT 1 and MAT 2) (Rattus norvegicus) (UniProt P13444+P18298). The data set can be described thus: Substrate activity as rate of conversion of [C14]-ATP to [C14]-Adomet in relation to KM value of methionine with M-T of rat methionine adenosyltransferase. The format is protein assay. The method, boiled down:
(§1)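 Kinetics with 0.4 mM [14C]ATP and 1.72 × 10^-6 units M-2 (kidney) or 1.58 × 10^-6 units M-T (hepatoma), 60 min, 37 °C, pH 8.2. Product resolved by paper electrophoresis and counted. KM and Vmax from linear double-reciprocal plots. Vmax expressed relative to L-Met = 100; reported as the relative Vmax/KM ratio.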

Data set [2] concerns the target T1, S-adenosylmethionine synthetase (MAT 1 and MAT 2) (Rattus norvegicus). Put plainly: Substrate level that produces half the maximal velocity(M-T) of rat methionine adenosyltransferase. The format is protein assay. The gist of the method: (§2)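 KM from linear double-reciprocal plots of velocity vs derivative concentration. Conditions: 0.4 mM [14C]ATP, 1.72 × 10^-6 units M-2 (rat kidney) or 1.58 × 10^-6 units M-T (Novikoff hepatoma), 60 min, 37 °C, Tris pH 8.2 with KCl/MgCl2/DTT. [14C]AdoMet derivative separated by paper electrophoresis and counted.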

The target is the same in data set [3]. The data set can be described thus: Compound (3 mM) was tested for the inhibition of conversion of [14C]methionine to [14C]-AdoMet by M-T (hepatoma tissue) of rat methionine adenosyltransferase. The format is protein assay. The method, boiled down: (§3)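 Radiometric [14C]Met→[14C]AdoMet assay with partially purified rat MAT (M-2 from kidney, 8.6 × 10^-6 units; M-T from Novikoff hepatoma, 7.9 × 10^-6 units). Derivative at 3 mM, 2 mM MgATP, pH 8.2 Tris/KCl/MgCl2/DTT buffer, 37 °C, 10 min. Acid-stopped; supernatant counted on phosphocellulose discs. No-ATP incubations served as controls.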

Data set [4] in a line: Ratio of Vmax of normal tissue (M-T) form of rat methionine Adenosyltransferase to that of KM of normal tissue(M-T)form of rat methionine Adenosyltransferase. The method, boiled down:
as §1

Data set [5] concerns the target S-adenosylmethionine synthase isoform type-2 (Rattus norvegicus) (UniProt P18298). Put plainly: Compound (3 mM) was tested for the inhibition of conversion of [14C]methionine to [14C]AdoMet by rat Methionine adenosyltransferase II. The gist of the method: as §3
Target sequence in this assay (P18298 whole entry, canonical isoform): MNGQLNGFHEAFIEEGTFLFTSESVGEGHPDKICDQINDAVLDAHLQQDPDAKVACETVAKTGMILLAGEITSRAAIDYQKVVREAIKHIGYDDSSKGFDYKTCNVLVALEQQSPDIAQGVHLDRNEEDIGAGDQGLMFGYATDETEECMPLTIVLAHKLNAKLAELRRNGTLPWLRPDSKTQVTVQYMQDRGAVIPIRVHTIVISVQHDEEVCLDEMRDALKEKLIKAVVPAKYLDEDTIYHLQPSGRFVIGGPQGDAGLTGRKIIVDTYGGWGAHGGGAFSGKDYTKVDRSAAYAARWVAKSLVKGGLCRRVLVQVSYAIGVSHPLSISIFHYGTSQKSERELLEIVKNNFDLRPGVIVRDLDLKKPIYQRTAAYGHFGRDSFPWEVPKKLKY
Data set [6] has the same target. Put plainly: Substrate activity of compound (4 mM) measured as the rate of conversion of [C14]-ATP to [C14]-Adomet in relation to KM value of methionine rat Methionine adenosyltransferase II. The method, boiled down: as §1
Target sequence in this assay (P18298 whole entry, canonical isoform): as above
Data set [7] has the same target. The data set can be described thus: Substrate activity of compound (4 mM) measured as the rate of conversion of [C14]-ATP to [C14]-Adomet in relation to KM value of methionine with rat Methionine adenosyltransferase II. The method, boiled down:
as §1
Target sequence in this assay (P18298 whole entry, canonical isoform): as above

A short description of data set [8]: Ratio of relative Vmax of normal tissue (M-2) form of rat methionine Adenosyltransferase to that of KM of normal tissue(M-2)form of rat methionine Adenosyltransferase. The method, boiled down: as §1
For data set [9], the target named is T1, S-adenosylmethionine synthetase (MAT 1 and MAT 2) (Rattus norvegicus). The data set can be described thus: Substrate level that produces half the maximal velocity(M-2) of rat methionine adenosyltransferase. The format is protein assay. The gist of the method: as §2
The target in data set [10] is S-adenosylmethionine synthase isoform type-2 (Rattus norvegicus) (UniProt P18298). The data set can be described thus: Compound (3 mM) was tested for the inhibition of conversion of [14C]methionine to [14C]AdoMet by M-2 (normal tissue) of rat methionine Adenosyltransferase. The method, boiled down: as §3
Target sequence in this assay (P18298 whole entry, canonical isoform): as above
For data set [11], the target named is T1, S-adenosylmethionine synthetase (MAT 1 and MAT 2) (Rattus norvegicus). The data set can be described thus: Compound (3 mM) was tested for the inhibition of conversion of [14C]methionine to [14C]AdoMet by M-T (hepatoma tissue) of methionine adenosyltransferase. The format is protein assay. The gist of the method:
as §3

Data set [12] shares this target. The data set can be described thus: Substrate activity of compound (4 mM) measured as the rate of conversion of [C14]-ATP to [C14]-Adomet in relation to KM value of methionine with M-T of rat MAT. The format is protein assay. The method, boiled down: as §1
For data set [13] the target is unchanged. The data set can be described thus: Compound (3 mM) was tested for the inhibition of conversion of [14C]methionine to [14C]-AdoMet by M-T (hepatoma tissue) of rat methionine Adenosyltransferase. The format is protein assay. The method, boiled down:
as §3

For data set [14] the target is unchanged. Put plainly: […](M-T) of rat methionine adenosyl transferase. The format is protein assay. The method, boiled down: as §2
For data set [15] the target is unchanged. The data set can be described thus: Substrate level that produces half the maximal velocity(M-2) of rat methionine adenosyl transferase. The format is protein assay. The method, boiled down: as §2
In data set [16] the target is S-adenosylmethionine synthase isoform type-2 (Rattus norvegicus) (UniProt P18298). Put plainly: Substrate activity of compound (4 mM) measured as the rate of conversion of [C14]-ATP to [C14]-Adomet in relation to KM value of methionine of rat Methionine adenosyltransferase II. The gist of the method:
as §1
Target sequence in this assay (P18298 whole entry, canonical isoform): as above

The next data set concerns CSCC[C@](C)(N)C(=O)O. Put plainly: (§4) Substrate activity with […] (M-T) form of rat methionine adenosyltransferase. The format is protein assay.
The next data set deals with CSC[C@@H](C)C(N)C(=O)O. The data set is described as §4. The format is protein assay.
Data set [17] concerns CSCC[C@H](N)C(=O)O. The data set can be described thus: (§5) Substrate activity with […] form of rat methionine Adenosyltransferase. The format is protein assay.
Data set [18] relates to CSCC(C)C(N)C(=O)O. Described as §5. The format is protein assay.
In data set [19] the target is T1, S-adenosylmethionine synthetase (MAT 1 and MAT 2) (Rattus norvegicus). Put plainly: Substrate activity with […](M-Tform of rat methionine adenosyltransferase. The format is protein assay. The settings on record: concentration not given here. The gist of the method: (§6)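 Derivative at 4 mM with [14C]ATP and 1.6 × 10^-5 units rat MAT, 1 h at 37 °C. [14C]AdoMet derivative separated by paper electrophoresis (pH 5.0 acetate) and counted. Result given as cpm per 10 µL above a control lacking the derivative. At least twice control counts scored as substrate activity.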

Data set [20] deals with S-adenosylmethionine synthase isoform type-2 (Rattus norvegicus) (UniProt P18298). Put plainly: (§7) Substrate activity with rat Methionine adenosyltransferase II. The settings on record: concentration not given here. The method, boiled down:
as §6
Target sequence in this assay (P18298 whole entry, canonical isoform): as above

Data set [21] has the same target. The data set can be described thus: Rate of conversion of [C14]-ATP to [C14]-Adomet in relation to KM value of methionine with Methionine adenosyltransferase II. The method, boiled down:
as §1

The target in data set [22] is T1, S-adenosylmethionine synthetase (MAT 1 and MAT 2) (Rattus norvegicus). The data set can be described thus: Rate of conversion of [C14]-ATP to [C14]-Adomet in relation to KM value of methionine with methionine adenosyltransferase. The format is protein assay. The method, boiled down:
as §1

Data set [23] has as its system CS[C@H](C)C[C@H](N)C(=O)O. The data set is described as §7.
A further data set concerns CSC(C)C[C@@H](N)C(=O)O. The description is as §7.
Data set [24] relates to CSCC[C@H](N)C(=O)O. The data set is described as §7.
Data set [25] concerns CSCC(C)C(N)C(=O)O. Described as §7.
Data set [26] addresses S-adenosylmethionine synthase isoform type-2 (Rattus norvegicus) (UniProt P18298). Put plainly: Substrate activity with normal tissue form of rat Methionine adenosyltransferase II.
Target sequence in this assay (P18298 whole entry, looked up, canonical isoform): as the sequence (P18298 whole entry, canonical isoform) above

Where “and” joins values, the source holds several entries; their conditions need not be identical. Equal values may be shown once.

Sequence of S-adenosylmethionine synthetase (MAT 1 and MAT 2) (Rattus norvegicus) (from UniProt P13444+P18298) (P18298 whole entry, looked up): as the sequence (P18298 whole entry, canonical isoform) above
Sequence of S-adenosylmethionine synthetase (MAT 1 and MAT 2) (Rattus norvegicus) (from UniProt P13444+P18298) (P13444 whole entry, looked up): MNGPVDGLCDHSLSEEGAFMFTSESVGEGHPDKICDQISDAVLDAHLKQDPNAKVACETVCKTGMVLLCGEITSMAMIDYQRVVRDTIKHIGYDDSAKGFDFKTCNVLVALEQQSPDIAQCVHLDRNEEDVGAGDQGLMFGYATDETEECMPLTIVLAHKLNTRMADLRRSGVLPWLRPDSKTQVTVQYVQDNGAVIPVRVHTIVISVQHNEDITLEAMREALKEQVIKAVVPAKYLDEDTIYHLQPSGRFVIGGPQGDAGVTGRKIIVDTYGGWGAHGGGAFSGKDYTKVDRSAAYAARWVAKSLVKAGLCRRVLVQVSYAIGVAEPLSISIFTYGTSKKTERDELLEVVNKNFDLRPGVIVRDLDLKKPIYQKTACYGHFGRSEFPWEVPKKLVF
Sequence of S-adenosylmethionine synthase isoform type-2 (Rattus norvegicus), P18298 (P18298 whole entry, canonical isoform): as the sequence (P18298 whole entry, canonical isoform) above

In the case of `CSCC[C@](C)(N)C(=O)O`, the Substrate activity in [1] is 241 c.p.m; in data set [6], 49 c.p.m. In [2], this compound showed a Relative Vmax of 27. For the same compound, the inhibition in data set [3] worked out at 11%; in data set [5], 15%. For the same compound, the Ratio in data set [4] was 1.3.
As to `CN[C@@H](CCSC)C(=O)O`, the Substrate activity in data set [1] was 36 c.p.m; in data set [7], -9 c.p.m. Moreover, the inhibition in [3] is 0%; in data set [5], 2.9%.
Turning to `CSC(C)C[C@@H](N)C(=O)O` (stereo partly drawn), the results for the Substrate activity in data set [1] and in data set [7] were 272 c.p.m and 624 c.p.m, respectively. In data set [8], the Ratio is 2.6. The values for the inhibition in data set [3] and in [5] were 24% and 29%, respectively. The Relative Vmax in data set [9] was 26.
As for `CS[C@@H](C)C[C@@H](N)C(=O)O`, the figures for the Substrate activity in data set [1] and in [7] were 173 c.p.m and 30 c.p.m, respectively. Moreover, the inhibition stood at 14% in data set [3] and 9.7% in data set [10].
With `CSCC[C@@](C)(N)C(=O)O`, the Substrate activity was determined as 40 c.p.m in data set [1] and 41 c.p.m in [7]. Besides, the inhibition in data set [11] stood at 3.7%; in [10] it was 4.8%.
As to `CS[C@H](C)C[C@H](N)C(=O)O`, the Substrate activity was found to be 731 c.p.m in data set [1] and 506 c.p.m in data set [7]. Further, in [8], the Ratio amounted to 1.9. The inhibition in data set [3] worked out at 15%; in data set [5], 24%. In data set [9], this compound returned a Relative Vmax of 27.
Regarding `CSCC(C)C(N)C(=O)O` (stereo not drawn), the Substrate activity in data set [12] is 701 c.p.m; in data set [7], 838 c.p.m. In addition, the Ratio in data set [8] is 4.4; in data set [4] it was 8.6. Moreover, the inhibition in data set [10] was determined as 68%; in [13], 65%. In [14], the Relative Vmax is 27 and 12.
As to `CSC[C@@H](C)[C@@H](N)C(=O)O`, the Substrate activity in data set [1] amounted to 381 c.p.m; in [7], 333 c.p.m. Moreover, the Ratio in [8] was determined as 0.9. In addition, the results for the inhibition in data set [3] and in data set [5] were 15% and 21%, respectively. Further, the Relative Vmax in data set [15] was found to be 26.
Take `CSCC[C@H](N)C(=O)O`: the Ratio in [8] turned out to be 20000; in [4], 6400. The compound also had a Relative Vmax in [14] of 100.
For the compound `CSC[C@@H](C)[C@H](N)C(=O)O`, the Substrate activity was 191 c.p.m in data set [1] and -10 c.p.m in [7]. For the same compound, the inhibition in data set [3] amounted to 6.6%; in data set [5], 17%.
On to `CCCCN[C@@H](CCSC)C(=O)O`, for which the Substrate activity was 13 c.p.m in [1] and -15 c.p.m in data set [7]. Further, the inhibition in data set [11] and in [5] was 0% each time.
On to `CSC[C@@H](C)C(N)C(=O)O` (stereo partly drawn), for which the Substrate activity came out at 348 c.p.m in data set [1] and 38 c.p.m in data set [16]. In data set [2], this compound came in with a Relative Vmax of 37. The inhibition in data set [3] stood at 8.7%; in [5], 15%. Moreover, the Ratio in [4] is 1.8.
Turning to “S-adenosylmethionine synthetase (MAT 1 and MAT 2) (Rattus norvegicus) (from UniProt P13444+P18298)”, the Km with CSCC[C@](C)(N)C(=O)O worked out at 21 mM; in the data set with CSC[C@@H](C)C(N)C(=O)O, 20 mM; in the data set with CSCC[C@H](N)C(=O)O [17], 0.0156 mM; with CSCC(C)C(N)C(=O)O [18], 1.4 mM.
In the case of `CNCCC(N)C(=O)O` (stereo not drawn), the inhibition in data set [19] worked out at 0%; in [20] it was 6.6%. In addition, the values for the Substrate activity in data set [21] and in data set [22] were 37 cpm and 33 cpm, respectively.
For “S-adenosylmethionine synthase isoform type-2 (Rattus norvegicus), P18298”, the Km stood at 14 mM in data set [23]; 10 mM with CSC(C)C[C@@H](N)C(=O)O; 0.005 mM in the data set on CSCC[C@H](N)C(=O)O [24]; 6.1 mM in the data set on CSCC(C)C(N)C(=O)O [25]; 29 mM in data set [26].

As usually defined, the inhibition is the drop in the measured response relative to a control, in per cent. A lower inhibition goes with little suppression. The term Km denotes the concentration of substrate that gives half-maximal velocity.
